DNMT1 inh: human DNMT1 methyltransferase inhibitors, primary screen, biochemical, molecular beacon, fluorescence, HinP1I cleavage, uHTS. DNA (cytosine-5)-methyltransferase 1 (Homo sapiens), P26358. inhibition (reported as % activation of signal), % at 10 µM. 360,000 compounds, 0.83% hits. AID 588458, 2011; in the data active = inhibition above about 50%
Target sequence (P26358 504-1616 limits assumed): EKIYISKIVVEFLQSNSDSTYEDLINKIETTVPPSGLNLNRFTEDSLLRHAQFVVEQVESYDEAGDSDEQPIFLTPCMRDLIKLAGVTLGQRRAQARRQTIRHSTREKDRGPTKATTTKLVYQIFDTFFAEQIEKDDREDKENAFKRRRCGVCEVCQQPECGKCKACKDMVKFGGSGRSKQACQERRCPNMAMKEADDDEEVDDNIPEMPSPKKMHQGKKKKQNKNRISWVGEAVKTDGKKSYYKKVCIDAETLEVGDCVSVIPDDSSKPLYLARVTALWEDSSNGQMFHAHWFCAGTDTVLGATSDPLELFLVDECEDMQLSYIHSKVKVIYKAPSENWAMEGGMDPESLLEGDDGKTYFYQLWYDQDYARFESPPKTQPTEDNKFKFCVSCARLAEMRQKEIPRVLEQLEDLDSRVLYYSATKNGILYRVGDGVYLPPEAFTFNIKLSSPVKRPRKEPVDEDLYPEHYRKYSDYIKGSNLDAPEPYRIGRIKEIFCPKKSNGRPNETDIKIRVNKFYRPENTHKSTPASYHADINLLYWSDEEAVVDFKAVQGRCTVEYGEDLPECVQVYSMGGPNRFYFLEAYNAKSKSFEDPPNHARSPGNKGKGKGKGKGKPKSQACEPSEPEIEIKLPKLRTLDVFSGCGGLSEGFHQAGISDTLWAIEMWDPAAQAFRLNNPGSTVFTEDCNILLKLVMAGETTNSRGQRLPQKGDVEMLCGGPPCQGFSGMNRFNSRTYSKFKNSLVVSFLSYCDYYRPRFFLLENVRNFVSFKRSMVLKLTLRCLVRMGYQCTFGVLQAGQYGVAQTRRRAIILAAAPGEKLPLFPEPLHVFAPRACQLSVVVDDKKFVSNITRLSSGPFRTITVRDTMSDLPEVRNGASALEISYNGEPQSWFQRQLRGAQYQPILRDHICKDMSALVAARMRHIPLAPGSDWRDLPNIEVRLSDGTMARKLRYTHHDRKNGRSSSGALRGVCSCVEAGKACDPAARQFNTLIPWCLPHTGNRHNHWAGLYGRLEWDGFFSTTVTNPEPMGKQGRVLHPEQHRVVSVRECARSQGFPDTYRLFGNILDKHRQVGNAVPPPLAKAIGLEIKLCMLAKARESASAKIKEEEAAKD
STEP inh: STEP phosphatase inhibitors, primary screen, biochemical, fluorescence intensity, uHTS; Tyrosine-protein phosphatase non-receptor type 5 (Homo sapiens), P54829; recombinant STEP, OMFP fluorogenic substrate; inhibition, % at 20 µM; 360,000 compounds, 0.25% hits;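 active = inhibition at 20 µM, scaled per plate between control wells, above about 37%, limit read from the data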;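 also: 0% = DMSO with enzyme and substrate and 100% = substrate only without enzyme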
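material = STEP tyrosine phosphatase | reagent = fluorogenic phosphatase substrate OMFP at 25 µM final | doses = single compound dose of 20 µM, 1% DMSO final | schedule = 20 min reaction, room temperature, in the dark | measured by = fluorescence, 480/540 nm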
SUMO1 PPI mod: modulators of SUMO1 protein-protein interactions, primary screen, biochemical, uHTS; 360,000 compounds, 0.33% hits; SUMO1 binding to a labelled peptide, TR-FRET, 1 h; inhibition, % at 20 µM; in the data active = inhibition above about 37%
LMPTP block: LMPTP phosphatase inhibitors, primary screen, biochemical, fluorescence intensity, uHTS; recombinant LMPTP-A, OMFP fluorogenic substrate; inhibition, % at 20 µM; 360,000 compounds, 0.22% hits;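 active = compounds that cut the enzyme signal by at least half of the control window in the single-dose screen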;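 also: plate controls were DMSO wells with enzyme plus substrate for no effect and substrate without enzyme for full effect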
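Assay system: LMPTP-A phosphatase enzyme | Input: 0.625 nM enzyme | Also added: Fluorogenic phosphatase substrate OMFP at 400 µM final | Compound dosing: One test concentration per compound, 20 µM, with 3% DMSO overall | Schedule: 50 min enzyme reaction at room temperature, protected from light | Signal: Fluorescence intensity | Benchmarks: no-enzyme and uninhibited controls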
Scp-1 inhibitor: Scp-1 phosphatase inhibitors, primary screen, biochemical, colorimetric, uHTS; Carboxy-terminal domain RNA polymerase II polypeptide A small phosphatase 1 (Homo …; Recombinant Scp1, phosphopeptide, malachite green phosphate absorbance; inhibition, % at 20 µM; 340,000 compounds, 0.88% hits;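 active = inhibition above about 50% at 20 µM, limit read from the data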;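 also: plate controls were DMSO wells with enzyme for no effect and wells lacking enzyme for full effect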
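Times: enzyme reaction 45 min at room temperature, colour 5 min, stabilisation 30 min. Material: SCP-1 catalytic fragment, aa 76-261. Medium: Acidic Tris acetate buffer with magnesium and detergent. Signal: colorimetric free-phosphate detection, absorbance 630 nm. Read-out basis: % inhibition of SCP-1 phosphate liberation. Reagent: Phosphorylated 17-residue peptide substrate.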
NadD block: inhibitors of S. aureus NadD, primary screen, biochemical, colorimetric, uHTS. 360,000 compounds, 0.78% hits. Nicotinate-nucleotide adenylyltransferase NadD (Staphylococcus aureus N315). inhibition, % at 20 µM. purified NadD enzyme, colorimetric absorbance read-out; in the data active = inhibition above about 26%
Beacon interf DR: spectral interference with molecular beacon fluorescence, dose response, artefact control for DNMT1 inhibitor project, biochemical, fluorescent molecular beacon; shares compounds with DNMT1 inh; spectral interference counter-screen; IC50, µM; 200 tested, under 10 active; call rule not given here
DNMT1 inh conf: DNMT1 methyltransferase inhibitor retest, confirmation, biochemical, molecular beacon, fluorescence, single concentration; shares compounds with DNMT1 inh; DNMT1 molecular beacon HinP1I cleavage; AID 602385, 2012; 2,300 compounds, 8% hits; inhibition, % at 10 µM;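 active = average inhibition of at least 30% in the single-concentration confirmation test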
DNMT1 interf: shows spectral interference in the DNMT1 beacon assay | shares compounds with DNMT1 inh | DNMT1 molecular beacon spectral interference counterscreen, fluorescence 485/520 | activation (fluorescence interference), % at 10 µM | 2,300 compounds, 1% hits | AID 602387;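 active = activation of at least 30% at 10 µM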;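 also: DNMT1 catalytic domain with a HinP1I cleavage step and a FAM/dabcyl DNA beacon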
The depositor's hits bear a star; nt = no result shown. Shown are actives, neighbours in structure and some others; about 2.3% of the full set was active somewhere.

SMILES	DNMT1 inh	STEP inh	SUMO1 PPI mod	LMPTP block	Scp-1 inhibitor	NadD block	DNMT1 inh conf	DNMT1 interf	others
CCCCCCCCN1[C@@H](CC(=O)OC)c2cc(F)ccc2S1(=O)=O	81.7*	0.6	5.5	51.7*	-14.6	-1.2	3.5	5.2
Cc1ccc2nc(SCC(=O)NCc3ccccc3Cl)nc(=O)n2c1	5.4	-2.2	1.5	-0.2	-5.7	-4.3	nt	nt
O=C(c1ccccc1)c1ccc(O)c(O)c1O	77.8*	32.0	20.1	51.0*	66.3*	5.4	7.2	-2.6
CN1CC2([N+](=O)[O-])CC=C(Oc3ccccc3)C([N+](=O)[O-])(C1)C2 (configuration not stated)	10.1	2.5	1.7	-0.8	-2.2	-3.8	nt	nt
NCCCC(=O)O	2.5	-4.3	1.2	-1.4	-6.3	1.7	nt	nt
CCc1nc(NCc2cccs2)c2nnn(Cc3ccccc3)c2n1	67.3*	3.5	1.2	-2.7	nt	-0.1	0.1	3.6
Cc1cc(C(=O)NNC(=O)/C=C/c2ccco2)c(C)o1	88.0*	0.2	13.5	-0.1	65.7*	2.1	25.6	5.3
N#C/C(=C\c1coc2ccccc2c1=O)C(N)=S	-0.9	3.7	-8.6	0.9	-6.9	21.7	nt	nt
Cc1cc(SCC(=O)Nc2ccc3[nH]c(=O)[nH]c3c2)nc2ccccc12	6.8	-1.5	23.5	1.0	5.3	6.4	nt	nt
CN(C)C(CNC(=O)C1CCN(S(=O)(=O)c2ccccc2)CC1)c1ccccc1 (configuration not stated)	87.9*	19.7	2.4	2.4	12.4	-7.1	4.8	7.2
O=C(CC[C@H]1O[C@@H](n2cnc3c(NC(=O)c4ccccc4)ncnc32)[C@H](O)[C@@H]1O)NCc1nc2ccccc2[nH]1	116.2*	1.9	43.9*	-1.1	nt	-2.2	2.6	3.6
CCc1nnc(NC(=O)c2ccc(-c3ccc(Cl)cc3)o2)s1	68.1*	1.0	0.6	21.3	-5.9	15.3	4.8	2.5
CC(=O)c1ccc(N=Nc2ccc(C)cc2)cc1	-3.1	-1.6	-16.9	0.5	-10.7	-8.2	nt	nt
CN(CC(=O)Nc1cccc(F)c1)C(=O)CCc1nc2sc3c(c2c(=O)[nH]1)CCCC3	7.2	4.2	-1.9	3.7	12.8	9.1	nt	nt
c1cc2ccc3ccc(-n4cnnn4)c4ccc(c1)c2c34	59.9*	1.2	-2.6	13.0	27.5	0.3	5.3	3.5
C[C@H](CO)N1C[C@H](C)[C@H](CN(C)C(=O)Nc2ccccc2)OCc2cnnn2CCCC1=O	5.3	-1.4	6.3	-1.6	nt	4.0	nt	nt
CC(C)COc1ccc(-c2nn(-c3ccccc3)cc2/C=C2/SC(=S)N(CC(=O)O)C2=O)cc1	65.2*	9.1	20.5	38.3	11.0	15.8	66.8*	-9.3	Beacon interf DR=>99
CCCCNC(=O)c1nc(C2CCN(S(=O)(=O)c3ccc(Cl)cc3)CC2)oc1-c1ccccc1	nt	nt	-3.5	6.4	nt	nt	nt	nt
